Substitutions are numbered along the chain they refer to.

The target in data set [1] is T1, WT PDK1 PH domain (Homo sapiens, UniProt O15530).
T1 sequence (O15530 459-550 limits assumed): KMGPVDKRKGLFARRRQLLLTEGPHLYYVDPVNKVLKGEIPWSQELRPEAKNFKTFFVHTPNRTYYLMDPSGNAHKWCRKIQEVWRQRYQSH
The data set is classed as binding.

Data set [2] concerns the target T1, WT PDK1 PH domain. Type of data set: binding. The conditions noted are these: read-out: KD(IP6); free WT PH domain in solution, 25 °C, physiological buffer. In a few lines: (§1)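 Free PH domain, purified from Sf9 cells, was titrated with IP₆ in solution at 25 °C. The buffer was HEPES pH 7.4 with 140 mM KCl, 15 mM NaCl, 0.5 mM MgCl₂ and 10 mM DTT. Intrinsic Trp fluorescence was read at ex 284 nm / em 335 nm, slits 1/8 nm. K_DI came from a nonlinear least squares fit assuming homogeneous binding sites.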

Data set [3] addresses T2, T513E PDK1 PH domain (Homo sapiens, UniProt O15530, T513E).
T2 sequence (O15530 459-550 T513E limits assumed): T1 sequence (O15530 459-550 limits assumed) with T55E
Type of data set: binding. Particulars: read-out: KD(IP6); free T513E PH domain in solution, 25 °C, physiological buffer. The gist of the method: as §1

The target of data set [4] is T2, T513E PDK1 PH domain. The data set is classed as binding. The gist of the method: (§2)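 PH domain (1 μM, from Sf9 cells) was rapidly mixed by stopped flow with plasma membrane-like SUVs (600 μM total lipid, 6 μM accessible PIP₃). Final concentrations were 0.5 μM protein and 3 μM PIP₃, at 25 °C in HEPES pH 7.4 buffer with 10 mM DTT. Trp-to-dansyl-PE FRET was monitored, and a single-exponential fit gave k_on(app). k_off was estimated from the measured K_D and k_on.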

Data set [5] concerns WT and T513E PDK1 PH domains. The data set is classed as binding, human. The conditions noted are these: PC/PS/PIP3 74/24/2 supported bilayer (dioleoyl PIP3), SE n = 3.
For data set [6], the target named is T1, WT PDK1 PH domain. Type of data set: binding. In a few lines: as §2
The source holds these as a separate data set.

Data set [7] concerns the molecule itself. The data set can be described thus: single molecule TIRFM brightness analysis.

With `O=P(O)(O)OC1[C@H](O)[C@H](OP(=O)(O)O)C(OP(=O)(O)O)[C@H](OP(=O)(O)O)[C@H]1O` (some centres unmarked) [IP4, inositol 1,3,4,5-tetrakis(phosphate)], the “higher affinity for IP4 than for IP6” value in data set [1] (WT PH domain) is reported as 80 fold.
On to `O=P(O)(O)OC1C(OP(=O)(O)O)C(OP(=O)(O)O)C(OP(=O)(O)O)C(OP(=O)(O)O)C1OP(=O)(O)O` (centres unmarked) [IP6, Inositol 1,2,3,4,5,6-hexakisphosphate], for which the membrane-bound protein displaced result in data set [1] (1 mM IP6, WT PH domain on PIP3 target membranes) was “less than 5%”. For the same molecule, the results for the Kd in data set [2] and in data set [3] were 9 ± 3 µM and 30 ± 11 µM, respectively.
As for `CCCCCCCCCCCCCCCC(=O)OC[C@H](COP(=O)(O)OC1[C@H](O)[C@H](OP(=O)(O)O)C(OP(=O)(O)O)[C@H](OP(=O)(O)O)[C@H]1O)OC(=O)CCCCCCCCCCCCCCC` (some centres unmarked) [PIP3, 1,2-dipalmitoylphosphatidylinositol 3,4,5-trisphosphate], the “greater PIP3 membrane affinity of dimeric WT relative to monomeric T513E” value in data set [1] (plasma membrane-like bilayers) came to 35 fold. Moreover, the “kon (app)” value in data set [4] (T513E PH domain 0.5 μM, 3 μM accessible PIP3, 25 °C) turned out to be 2.5e+06 ± 100000 M⁻¹ s⁻¹; in data set [6] (WT PH domain 0.5 μM, 3 μM accessible PIP3, 25 °C) it was 1.6e+06 ± 100000 M⁻¹ s⁻¹. The “koff (calc)” value in data set [4] (T513E PH domain, estimated from measured KD and kon) was 18 ± 5 ms ^−1; in data set [6] (WT PH domain, estimated from measured KD and kon) it was 0.3 ± 0.2 ms ^−1. Moreover, the “higher concentration of T513E PH domain needed relative to WT for same density of membrane-associated single particles (lower affinity for target PIP3 bilayer)” value in data set [5] was 9.7 ± 1.9 fold.

B1: human WT PDK1 PH domain, AF555-labeled (domain or fragment, UniProt O15530 409-556, looked up)
chain: GSNIEQYIHDLDSNSFELDLQFSEDEKRLLLEKQAGGNPWHQFVENNLILKMGPVDKRKGLFARRRQLLLTEGPHLYYVDPVNKVLKGEIPWSQELRPEAKNFKTFFVHTPNRTYYLMDPSGNAHKWCRKIQEVWRQRYQSHPDAAVQ
modifications: Alexa Fluor 555 on the N-terminal Sfp labeling tag (enzymatic labeling, up to ~50% labeling efficiency)
As to B1, in data set [7], the stoichiometry N (as a rule, a count of units in the complex or per binding partner) was 2.
